Test results from PubChem BioAssay AID624007 (Broad Institute, 2012).
Active and inactive are the calls of the source.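 How the source made its calls: active means compounds lowering the uptake signal whose fitted half-maximal concentration is at most twice their top valid dose; inconclusive means flat curve between 30% and 70% signal loss, or poor fit; inactive means opposite direction, flat near zero, or potency beyond limit.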

assay: DiI-HDL uptake inhibition in parental ldlA7 cells, dose response, counter-screen for SR-BI HDL uptake inhibitor project, cell-based, CHO ldlA7, fluorescence, dry powder, set 2 (AID 624007); conditions: 3 h, at 35000 nM
In short: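 Assay system: ldlA7 CHO cells without LDL receptor, no mSR-BI overexpression; Medium: HEPES-buffered (pH 7.4) F12 plus 0.5% fatty acid-free BSA; Reagent: DiI-labelled HDL, 10 µg/mL final; Schedule: 3 h co-incubation of compounds and DiI-HDL at 37 °C; Detection: DiI fluorescence, bottom read, Ex 550/Em 595 nm.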

Compound	DiI-HDL uptake signal change vs neutral control (%), lower = more inhibition
C=CCOC(=O)N(C)C[C@@H]1Oc2ccc(NC(=O)NC(C)C)cc2C(=O)N([C@H](C)CO[Si](C)(C)C(C)(C)C)C[C@H]1C	18.2% (inactive)
C=CCOC(=O)N(C)C[C@@H]1Oc2ccc(NC(=O)OCC3c4ccccc4-c4ccccc43)cc2C(=O)N([C@H](C)CO)C[C@H]1C	18.3% (inactive)
CC(C)NC(=O)Nc1ccc2c(c1)C(=O)N([C@@H](C)CO)C[C@@H](C)[C@H](CN(C)S(=O)(=O)c1ccc(Cl)cc1)O2	-2.49% (inactive)
C=CCOC(=O)N(C)C[C@@H]1Oc2ccc(N)cc2C(=O)N([C@H](C)CO[Si](C)(C)C(C)(C)C)C[C@H]1C	4.25% (inactive)
